Assay results from ChEMBL document CHEMBL1800061 (J Med Chem, 2010).
Calls of active or inactive are those of the source. No cut-off for these calls is given here.

Experiments:
[1] = Lipophilicity, log D of the compound in n-octanol:PBS at pH 7.4; format: physicochemical
[2] = target: Protein kinase C zeta type (Homo sapiens) (UniProt Q05513); experiment: Inhibition of PKCzeta assessed as residual enzyme activity at 10 uM
[3] = Tmax in mouse at 10 mg/kg, po; format: ADME, organism-based; parameters: dose 10 mg/kg, route oral; settings: in vivo
[4] = target: Serine/threonine-protein kinase Chk1 (Homo sapiens) (UniProt O14757); experiment: Inhibition of CHK1 assessed as residual enzyme activity at 10 uM
[5] = target: Cyclin-dependent kinase 9 (Homo sapiens) (UniProt P50750); experiment: Inhibition of CDK9-mediated phosphorylation at Ser2 in C-terminal domain of RNA polymerase 2 in human HCT116 cells after 4 hrs by immunoblotting analysis; format: cell-based; settings: HCT-116
Outline: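 HCT116 colon cancer cells were kept in DMEM with 10% FCS. Cells (8×10^5) were plated, dosed 24 h later, and exposed for 4 or 24 h. Whole-cell lysates were made in RIPA buffer with phosphatase and protease inhibitor cocktails and normalised by BCA protein assay. They were immunoblotted for phospho-sites, total proteins and cyclins.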

[6] = Tmax in mouse at 10 mg/kg, ip; format: ADME, organism-based; parameters: dose 10 mg/kg, route intraperitoneal; settings: in vivo
[7] = target: Mitogen-activated protein kinase 11 (Homo sapiens) (UniProt Q15759); experiment: Inhibition of P38beta MAPK assessed as residual enzyme activity at 10 uM
Mitogen-activated protein kinase 11 (Homo sapiens), sequence (Q15759 whole entry): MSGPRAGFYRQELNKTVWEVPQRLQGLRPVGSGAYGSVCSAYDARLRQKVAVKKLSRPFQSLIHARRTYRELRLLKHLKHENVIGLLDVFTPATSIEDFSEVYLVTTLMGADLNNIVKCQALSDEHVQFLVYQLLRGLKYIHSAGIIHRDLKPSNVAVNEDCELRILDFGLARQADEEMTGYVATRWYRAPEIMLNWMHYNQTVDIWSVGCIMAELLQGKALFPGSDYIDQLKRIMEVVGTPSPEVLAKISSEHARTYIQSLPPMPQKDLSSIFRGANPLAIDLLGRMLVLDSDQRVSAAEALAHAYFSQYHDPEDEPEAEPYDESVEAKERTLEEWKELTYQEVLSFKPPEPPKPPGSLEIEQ

Protein kinase C zeta type (Homo sapiens), sequence (Q05513 whole entry): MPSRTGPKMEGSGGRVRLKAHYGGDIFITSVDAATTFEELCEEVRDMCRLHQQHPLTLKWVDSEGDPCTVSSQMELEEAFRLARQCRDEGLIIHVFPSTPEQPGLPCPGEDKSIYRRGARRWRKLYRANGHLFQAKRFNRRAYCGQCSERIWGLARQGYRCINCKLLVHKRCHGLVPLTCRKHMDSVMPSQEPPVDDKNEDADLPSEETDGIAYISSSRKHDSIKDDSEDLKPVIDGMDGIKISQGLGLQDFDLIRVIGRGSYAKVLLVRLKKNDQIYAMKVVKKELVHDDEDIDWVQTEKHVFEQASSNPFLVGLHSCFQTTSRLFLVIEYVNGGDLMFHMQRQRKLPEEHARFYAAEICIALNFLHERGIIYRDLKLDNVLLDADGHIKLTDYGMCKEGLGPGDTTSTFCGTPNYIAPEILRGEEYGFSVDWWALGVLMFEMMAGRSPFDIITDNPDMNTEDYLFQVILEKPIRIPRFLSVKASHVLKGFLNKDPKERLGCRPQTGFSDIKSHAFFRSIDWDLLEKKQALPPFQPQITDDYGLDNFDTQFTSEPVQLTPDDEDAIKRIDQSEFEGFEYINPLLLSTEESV
Serine/threonine-protein kinase Chk1 (Homo sapiens), sequence (O14757 whole entry, the tested form may be a part): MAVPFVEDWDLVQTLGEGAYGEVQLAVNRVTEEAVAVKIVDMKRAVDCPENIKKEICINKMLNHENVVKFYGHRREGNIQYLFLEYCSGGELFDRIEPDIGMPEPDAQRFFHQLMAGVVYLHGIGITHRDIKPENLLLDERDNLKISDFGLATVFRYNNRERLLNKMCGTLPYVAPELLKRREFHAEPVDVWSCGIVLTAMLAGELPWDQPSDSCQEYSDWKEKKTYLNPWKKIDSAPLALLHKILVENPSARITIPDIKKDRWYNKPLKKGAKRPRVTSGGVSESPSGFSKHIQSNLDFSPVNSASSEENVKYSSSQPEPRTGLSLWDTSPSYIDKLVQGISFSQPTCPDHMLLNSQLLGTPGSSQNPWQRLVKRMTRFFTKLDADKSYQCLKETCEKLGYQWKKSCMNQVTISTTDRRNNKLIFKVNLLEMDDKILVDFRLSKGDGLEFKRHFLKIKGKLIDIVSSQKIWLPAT
Cyclin-dependent kinase 9 (Homo sapiens), sequence (P50750 whole entry, the tested form may be a part): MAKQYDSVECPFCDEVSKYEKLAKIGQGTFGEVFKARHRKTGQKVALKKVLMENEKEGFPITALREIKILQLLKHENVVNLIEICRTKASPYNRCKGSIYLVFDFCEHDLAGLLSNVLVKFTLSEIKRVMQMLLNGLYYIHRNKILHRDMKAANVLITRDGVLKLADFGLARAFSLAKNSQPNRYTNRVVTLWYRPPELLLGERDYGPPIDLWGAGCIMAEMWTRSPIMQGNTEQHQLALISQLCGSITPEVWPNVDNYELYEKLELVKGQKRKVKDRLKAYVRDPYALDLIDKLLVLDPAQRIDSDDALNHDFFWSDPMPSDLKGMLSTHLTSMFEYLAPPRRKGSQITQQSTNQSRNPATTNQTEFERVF

## CC(C)c1cnn2c(NCc3ccccc3)cc(N[C@@H](CO)[C@H](O)CO)nc12
[1]
  logD: 3
[2]
  Activity: 64%
[3]
  Tmax: 15 min
[4]
  Activity: 98%
[5]
  inhibition: Active
[6]
  Tmax: 30 min
[7]
  Activity: 94%
